Results: ChEMBL document CHEMBL2424598, “Identification and optimization of pteridinone Toll-like receptor 7 (TLR7) agonists for the oral treatment of viral hepatitis” (J Med Chem, 2013)

What was measured:
[1] = Half life in rat liver microsomes; format: ADME, Microsome
[2] = Cmax in cynomolgus monkey at 2 mg/kg, po; format: ADME, organism-based, Macaca fascicularis; set-up: dose 2 mg/kg, route oral; details: in vivo
Method in brief: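 Male cynomolgus monkeys, n = 3 per group, received a 30 min iv infusion or an oral dose. Compound was measured in serum (limit of quantitation 0.04 ng/mL), and Cmax is reported as the group mean.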

[3] = Volume of distribution at steady state in cynomolgus monkey at 0.1 mg/kg, iv and 0.3 mg/kg, po; format: ADME, organism-based, Macaca fascicularis; details: in vivo, read-out: Vdss
Method in brief: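 Healthy male cynomolgus monkeys, n = 3, received a 30 min iv infusion at 0.1 mg/kg or an oral dose at 0.3 mg/kg. The oral formulation was water at pH 3.1 (HCl). Plasma PK parameters (CL, Vss, F) are reported as mean ± SD.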

[4] = test system: Cynomolgus monkey; assay: Agonist activity at […] in cynomolgus monkey assessed as increase of serum IFNalpha level at 0.1 mg/kg, po after 1 to 24 hrs by ELISA; format: functional, Macaca fascicularis
Method in brief: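 Healthy male cynomolgus monkeys, n = 3 per group, dosed either by 30 min iv infusion or orally. Serum was sampled predose and at 1, 2, 4, 8, 12 and 24 h postdose. IFN-α was measured by species-specific ELISA (limit of detection 130 pg/mL) and reported as mean peak serum level ± SD.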

In the case of `CCCCOc1nc(N)c2c(n1)N(Cc1cccc(CN3CCCC3)c1)CC(=O)N2` [VESATOLIMOD], the half-life [1] is reported as 5.4 min, the Cmax [2] is reported as 66.4 ng/mL and the Vd [3] is reported as 4.1 L/kg. The Activity [4] was 140 pg/mL.
